According to ChEMBL document CHEMBL1139955, “C(4)-alkyl substituted furanyl cyclobutenediones as potent, orally bioavailable CXCR2 and CXCR1 receptor antagonists” (Bioorg Med Chem Lett, 2007):

Tests used:
[1] = target: T1, C-X-C chemokine receptor type 2 (Homo sapiens, UniProt P25025); assay: Displacement of [125I]IL8 from human CXCR2 expressed in CHO cells by SPA; assay type: cell-based
T1 sequence (P25025 whole entry): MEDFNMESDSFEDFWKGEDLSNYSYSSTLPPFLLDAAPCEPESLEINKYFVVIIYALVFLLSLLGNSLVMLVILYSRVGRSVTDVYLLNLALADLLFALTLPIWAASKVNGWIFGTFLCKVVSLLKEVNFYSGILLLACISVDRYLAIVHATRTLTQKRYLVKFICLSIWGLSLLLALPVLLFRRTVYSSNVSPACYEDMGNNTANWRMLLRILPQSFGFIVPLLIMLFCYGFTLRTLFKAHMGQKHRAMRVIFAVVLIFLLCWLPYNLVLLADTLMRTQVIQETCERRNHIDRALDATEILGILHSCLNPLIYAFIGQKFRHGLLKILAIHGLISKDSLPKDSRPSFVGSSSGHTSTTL

[2] = target: T2, C-X-C chemokine receptor type 1 (Homo sapiens, UniProt P25024); assay: Displacement of [125I]IL8 from human CXCR1 expressed in CHO cells by SPA; assay type: cell-based
T2 sequence (P25024 whole entry): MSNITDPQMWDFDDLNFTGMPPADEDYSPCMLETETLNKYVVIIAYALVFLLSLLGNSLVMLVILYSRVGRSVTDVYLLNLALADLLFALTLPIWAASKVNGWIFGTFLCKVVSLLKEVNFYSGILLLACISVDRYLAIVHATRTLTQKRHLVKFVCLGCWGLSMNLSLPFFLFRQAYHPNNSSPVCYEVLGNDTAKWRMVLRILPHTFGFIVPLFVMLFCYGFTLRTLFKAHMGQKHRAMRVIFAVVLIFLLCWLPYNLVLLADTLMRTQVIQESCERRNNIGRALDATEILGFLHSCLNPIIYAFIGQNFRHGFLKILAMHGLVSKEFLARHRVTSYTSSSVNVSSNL

[3] = AUC in rat at 10 mg/kg, po after 6 hrs; assay type: ADME, organism-based; parameters: time < 6 hr, dose 10 mg/kg, route oral; conditions: plasma
[4] = AUC in mouse at 25 mg/kg, po after 7 hrs; assay type: ADME, organism-based; parameters: time < 7 hr, dose 25 mg/kg, route oral; conditions: plasma
Neutrophil [5] = assay: Inhibition of GROalpha-induced migration of human neutrophils by chemotaxis assay; assay type: functional, cell-based
In short: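 Human neutrophil migration stimulated with 30 nM Gro-α; IC50 determined.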

Rattus norvegicus = species on record: Rattus norvegicus; assay: Antiinflammatory activity against rat model of lipopolysaccharide-induced pulmonary inflammation; assay type: functional
[6] = Cmax in rat at 10 mg/kg, po after 6 hrs; assay type: ADME, organism-based; parameters: dose 10 mg/kg, route oral; conditions: in vivo
[7] = AUC in monkey at 3 mg/kg, po after 48 hrs; assay type: ADME, organism-based, Macaca mulatta; parameters: time < 48 hr, dose 3 mg/kg, route oral; conditions: rhesus monkey, plasma
[8] = Cmax in dog at 2 mg/kg, po after 48 hrs; assay type: ADME, organism-based, Canis lupus familiaris; parameters: dose 2 mg/kg, route oral; conditions: in vivo
[9] = Cmax in mouse at 25 mg/kg, po after 7 hrs; assay type: ADME, organism-based; parameters: dose 25 mg/kg, route oral; conditions: in vivo
[10] = Cmax in monkey at 3 mg/kg, po after 48 hrs; assay type: ADME, organism-based, Macaca mulatta; parameters: dose 3 mg/kg, route oral; conditions: rhesus monkey, in vivo
Mus musculus = species on record: Mus musculus; assay: Antiinflammatory activity against mouse model of cigarette smoke-induced neutrophilic inflammation; assay type: functional
Neutrophil [11] = assay: Inhibition of IL8-induced migration of human neutrophils by chemotaxis assay; assay type: functional, cell-based
In short: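 Human neutrophil migration stimulated with 3 nM IL-8; IC50 determined.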

[12] = AUC in dog at 2 mg/kg, po after 48 hrs; assay type: ADME, organism-based, Canis lupus familiaris; parameters: time < 48 hr, dose 2 mg/kg, route oral; conditions: plasma

Structure (SMILES) | Ki [1] [nM] | Ki [2] [nM] | other results
CC(C)c1coc([C@H](Nc2c(Nc3cccc(C(=O)N(C)C)c3O)c(=O)c2=O)C(F)(F)F)c1 | 6 | 16 | –
CC[C@@H](Nc1c(Nc2cccc(C(=O)N(C)C)c2O)c(=O)c1=O)c1cc(CCCCN2CCOCC2)co1 | 9 | 14 | –
CC[C@@H](Nc1c(Nc2cccc(C(=O)N(C)C)c2O)c(=O)c1=O)c1cc(C)cs1 | 5 | 24 | –
CC[C@@H](Nc1c(Nc2cccc(C(=O)N(C)C)c2O)c(=O)c1=O)c1ccc(C)s1 | 5 | 146 | –
CC(C)c1coc([C@H](Nc2c(Nc3cccc(C(=O)N(C)C)c3O)c(=O)c2=O)C2CC2)c1 | 3 | 10 | –
CC[C@@H](Nc1c(Nc2cccc(C(=O)N(C)C)c2O)c(=O)c1=O)c1cc(C2CCCC2)co1 | 3 | 53 | –
CC(C)c1coc([C@H](Nc2c(Nc3cccc(C(=O)N(C)C)c3O)c(=O)c2=O)C(C)(C)C)c1 | 4 | 14 | –
CC[C@@H](Nc1c(Nc2cccc(C(=O)N(C)C)c2O)c(=O)c1=O)c1cc(C2CCCCC2)co1 | 4 | 283 | –
CC[C@@H](Nc1c(Nc2cccc(C(=O)N(C)C)c2O)c(=O)c1=O)c1sccc1C | 10 | 123 | –
CC(C)c1coc([C@H](Nc2c(Nc3cccc(C(=O)N(C)C)c3O)c(=O)c2=O)C(C)C)c1 | 4 | 11 | –

Continued, in another order:

Ki [1] [nM] | Ki [2] [nM] | Structure (SMILES) | other results
0.8 | 30 | CCC(CC)c1coc([C@@H](CC)Nc2c(Nc3cccc(C(=O)N(C)C)c3O)c(=O)c2=O)c1 | –
0.6 | 7.6 | CCC(C)c1coc([C@@H](CC)Nc2c(Nc3cccc(C(=O)N(C)C)c3O)c(=O)c2=O)c1 (some centres undefined) | –
4 | 9 | CC[C@@H](Nc1c(Nc2cccc(C(=O)N(C)C)c2O)c(=O)c1=O)c1cc(C)co1 | AUC at 6 h [3]: 32.6 µM·h
1 | 7 | CCc1coc([C@@H](CC)Nc2c(Nc3cccc(C(=O)N(C)C)c3O)c(=O)c2=O)c1 | AUC at 6 h [3]: 17.4 µM·h
2 | 34 | CCCCc1coc([C@@H](CC)Nc2c(Nc3cccc(C(=O)N(C)C)c3O)c(=O)c2=O)c1 | –
4 | 10 | CC[C@@H](Nc1c(Nc2cccc(C(=O)N(C)C)c2O)c(=O)c1=O)c1cc(C(C)(C)C)co1 | –
1 | 3 | CC[C@@H](Nc1c(Nc2cccc(C(=O)N(C)C)c2O)c(=O)c1=O)c1cc(C(C)C)co1 | AUC at 7 h [4]: 4.6 µM·h; IC50 (Neutrophil [5]): 0.5 nM; ED50 (Rattus norvegicus): 0.9 mg/kg; Cmax [6]: 3.8 µM; AUC at 48 h [7]: 4.2 µM·h; AUC at 6 h [3]: 5.4 µM·h; Cmax [8]: 5.3 µM; IC50 [1]: 1.3 nM; Cmax [9]: 4.6 µM; Cmax [10]: 0.38 µM; ED50 (Mus musculus): 1 mg/kg; IC50 (Neutrophil [11]): 37 nM; AUC at 48 h [12]: 7.1 µM·h; IC50 [2]: 7.3 nM
2 | 50 | CC(C)c1coc([C@@H](C)Nc2c(Nc3cccc(C(=O)N(C)C)c3O)c(=O)c2=O)c1 | –
25 | 379 | CCc1ccoc1[C@@H](CC)Nc1c(Nc2cccc(C(=O)N(C)C)c2O)c(=O)c1=O | –
